This is an account of results in article PMC8052299 (Biochemical pharmacology, 2021).

Data set [1] is described as follows: Viability of uninfected PBMCs. The conditions noted are these: human, CC50, uninfected PBMCs, Viacount dye. The data set is classed as cell-based, human.
The test system of data set [2] is PBMCs. Kind of data set: Viability of uninfected PBMCs. The data set is classed as cell-based, human. The conditions noted are these: 6 days, Viacount dye.
Data set [3] relates to J-Lat 9.2 cells. Briefly: LRA-induced provirus expression. The data set is classed as cell-based. To be noted: J-Lat 9.2, 24 h.
Data set [4] concerns J-Lat 10.6 cells. Briefly: LRA-induced provirus expression. To be noted: J-Lat 10.6, 24 h. The data set is classed as cell-based.
In data set [5] the test system is OM-10.1 cells. Kind of data set: TNFα-induced provirus expression. The data set is classed as cell-based. The conditions noted are these: 24 h, read-out: TNFα EC50, inhibition of provirus expression. The gist of the method: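 OM-10.1 cells seeded at 200,000 cells/well and co-treated with 1 ng/mL TNFα plus test compound or 0.1% DMSO for 24 h. Cells were fixed, permeabilized, stained for intracellular p24Gag (KC57-RD1) and scored on live-gated cells by flow cytometry. EC50s were derived after normalizing to TNFα-only controls.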

Data set [6] concerns Jurkat cells. Briefly: Jurkat cell viability, 24 h. The data set is classed as cell-based. To be noted: 0.3 μM.
For data set [7], the system named is J-Lat 10.6 cells. It is filed as cell-based.
For data set [8], the system named is class I and II HDAC. Briefly: Cellular HDAC activity assay. The data set is classed as cell-based.
Data set [9] has as its system HIV RNA in CD4+ T cell culture supernatants. Briefly: Spontaneous viral RNA production in primary CD4+ T cells from donors with HIV. It is filed as cell-based, human.
Data set [10] concerns primary CD4+ T cells. Briefly: Live cell counting of primary CD4+ T cell cultures. It is filed as cell-based, human. To be noted: 30 nM. A digest of the protocol:
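CD4+ T cells came from five HIV-infected donors on suppressive ART (<50 copies/mL for ≥3 years), isolated from PBMCs by negative selection. 10⁶ cells per 1 mL R20+ (20% FBS) received 0.1% DMSO or 30 nM test compound for 24 h. Alternatively: 72 h treatment, wash, re-treatment in R20+ plus IL-2 for 72–96 h, wash, then 24 h compound-free. Cells were counted visually by trypan blue.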

Where [11] appears, read: read-out: TNFα EC50, inhibition of provirus expression.
The mark [12] stands for this setting: 30 nM for 6 – 7 days, washed, 24 hours without compound.

Read-outs that look alike come from different tables or passages of the source.

With `CN1CC[C@H](c2c(O)cc(O)c3c(=O)cc(-c4ccccc4Cl)oc23)[C@H](O)C1` [Flavopiridol, flavopiridol], the CC50 at 6 days in [1] turned out to be 250 ± 60 nM. Moreover, it took 220 ± 40 nM to reach half-maximal cytotoxicity in data set [2] (CC50). Also, the EC50 turned out to be 28 ± 3 nM in data set [3] (read-out: Panobinostat EC50, inhibition of provirus expression); 9 ± 1 nM in data set [3] (read-out: Prostratin EC50, inhibition of provirus expression); 8 ± 0.4 nM in data set [3] (setting [11]); 99 ± 2 nM in [4] (read-out: HMBA EC50, inhibition of provirus expression); 14 ± 2 nM in data set [4] (read-out: JQ1 EC50, inhibition of provirus expression); 19 ± 1 nM in [4] (setting [11]). For the same molecule, in data set [5], the EC50 amounted to 13 ± 0.8 nM. The “viability reduced vs 0.1% DMSO” value in data set [6] is recorded as 38.8 ± 25%. For the same molecule, the “GFP expression 14 days following washout, % of control levels” value in [7] (10 nM for 21 days, J-Lat 10.6) turned out to be 59.7 ± 15.2%. Also, the “GFP expression 24 hours after washing, % of control GFP levels” value in data set [7] (10 nM for 21 days, washed, 24 h drug-free, J-Lat 10.6) is listed as 32.4 ± 3.6%. Besides, the “GFP expression before wash-out, % of untreated cells” value in data set [7] (10 nM, 21 days, J-Lat 10.6) came out at 26.2 ± 9.6%. Further, in [7] (10 nM, 21 days, J-Lat 10.6), the “reduction of spontaneous GFP expression vs 0.1% DMSO” value is listed as 73.8 ± 9.6%. Besides, in [7] (J-Lat 10.6, after 21 days' treatment), the “duration of reinforced latency following withdrawal in vitro” value is at least 14 days. Moreover, the IC50 in data set [8] (read-out: HDAC Inhibition IC50, Jurkat cells, 90 min, HDAC-Glo I/II) was over 1000 nM. In [8] (up to 1 μM, Jurkat), the “HDAC inhibition” value is “no HDAC inhibition was observed”. Also, in data set [9] (setting [12]), the “average reduction in total viral RNA across all cultures” value is 96.8%. The “cultures with reduced viral RNA production” value in data set [9] (setting [12]) was 4 of 5. Moreover, the “cultures with no viral RNA detected” value in data set [9] (30 nM for 6 – 7 days, washed, 24 hours, limit of detection 200 copies/mL) is “two”. The “average increase in viral RNA vs 0.1% DMSO” value in [9] (30 nM, 24 hours) is reported as 7.1 fold. Further, the “HIV RNA in culture supernatant” value in data set [9] (30 nM, 24 hours, CD4+ T cells from five donors with HIV) is 1.7*10^9 ± 3.1*10^9 viral copies/mL. In addition, the live cell count in [10] (24 hours) was 1.2*10^6 ± 5.6*10^5 cells/mL; in data set [10] (after 6 – 7 days), 1.3*10^6 ± 3.9*10^5 cells/mL.

One may read the CC50 as the concentration that lowers cell viability or growth by half. One may read the EC50 as the concentration that produces a half-maximal response. One may read the IC50 as the concentration at which inhibition is half-maximal.
